According to ChEMBL document CHEMBL1124255, “7-substituted 5-amino-1-cyclopropyl-6,8-difluoro-1,4-dihydro-4-oxo-3- quinolinecarboxylic acids: synthesis and biological activity of a new class of quinolone antibacterials” (J Med Chem, 1988):
pIC50: −log10 of the molar value. ≈ marks a conversion by molar mass, not a printed value.

Legend:
[1] = tested on: Escherichia coli; experiment: Antibacterial activity against Escherichia coli H560; type: functional
Summary of the method: (§1)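 Minimum inhibitory concentration measured by standard microtitration, run as part of a panel of 11 bacterial organisms.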

[2] = tested on: Enterococcus faecalis; experiment: Antibacterial activity against Streptococcus faecalis MGH-2; type: functional; summary of the method: as §1
[3] = tested on: Escherichia coli; experiment: Median protective dose against Escherichia coli, determined in acute, lethal systemic infection in female charles river CD-1 mice (po); type: functional; design: PD50: unit not given here; details: for ED50: Escherichia coli, po, read-out: PD50
Summary of the method: (§2)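 Female Charles River CD-1 mice (18-22 g) were challenged intraperitoneally with about 100 median lethal doses in 0.5 mL 5% hog gastric mucin. Single compound doses in a twofold rising series were given in 0.5 mL at the time of challenge: sc as aqueous solution, po by gavage in 5% gum acacia. Groups of eight mice were used per dose. PD50 was estimated from survival percentages by log probit.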

[4] = tested on: Klebsiella pneumoniae; experiment: Antibacterial activity against Klebsiella pneumoniae MGH-2; type: functional; summary of the method: as §1
[5] = tested on: Streptococcus pyogenes; experiment: Antibacterial activity against Streptococcus pyogenes C203; type: functional; summary of the method: as §1
[6] = tested on: Providencia rettgeri; experiment: Antibacterial activity against Providencia rettgeri M1771; type: functional; summary of the method: as §1
[7] = tested on: Staphylococcus aureus; experiment: Antibacterial activity against Staphylococcus aureus H-228; type: functional; summary of the method: as §1
[8] = tested on: Streptococcus pneumoniae; experiment: Antibacterial activity against Streptococcus pneumoniae SV-1; type: functional; summary of the method: as §1
[9] = tested on: Pseudomonas aeruginosa; experiment: Antibacterial activity against Pseudomonas aeruginosa UI-18; type: functional; summary of the method: as §1
[10] = tested on: Staphylococcus aureus; experiment: Antibacterial activity against Staphylococcus aureus UC76; type: functional; summary of the method: as §1
[11] = tested on: Enterobacter cloacae; experiment: Antibacterial activity against Enterobacter cloacae MA2646; type: functional
[12] = tested on: Escherichia coli; experiment: Antibacterial activity against Escherichia coli Vogel; type: functional; summary of the method: as §1
[13] = molecular target: DNA gyrase (Escherichia coli, UniProt P0AES4+P0AES6); experiment: 50% inhibitory concentration against DNA-gyrase; type: protein-complex assay
[14] = tested on: Escherichia coli; experiment: Median protective dose against Escherichia coli, determined in acute, lethal systemic infection in female charles river CD-1 mice (sc); type: functional; details: read-out: PD50; summary of the method: as §2

| Compound | MIC [1] [µg/mL] | MIC [2] [µg/mL] | PD50 [3] | MIC [4] [µg/mL] | MIC [5] [µg/mL] | MIC [6] [µg/mL] | MIC [7] [µg/mL] | MIC [8] [µg/mL] | MIC [9] [µg/mL] | MIC [10] [µg/mL] | MIC [11] [µg/mL] | MIC [12] [µg/mL] | pIC50 [13] | ED50 [14] [mg/kg] | ED50 [3] [mg/kg] |
| --- | --- | --- | --- | --- | --- | --- | --- | --- | --- | --- | --- | --- | --- | --- | --- |
| CCNCC1CCN(c2c(F)c(N)c3c(=O)c(C(=O)O)cn(C4CC4)c3c2F)C1 (centres undefined) | 0.013 (≈ 0.032 µM) | 0.025 (≈ 0.0615 µM) | 16 | 0.05 (≈ 0.123 µM) | 0.013 (≈ 0.032 µM) | 0.05 (≈ 0.123 µM) | 0.013 (≈ 0.032 µM) | 0.003 (≈ 0.00738 µM) | 0.4 (≈ 0.984 µM) | 0.003 (≈ 0.00738 µM) | 0.05 (≈ 0.123 µM) | 0.05 (≈ 0.123 µM) | 5.18 | 2.4 | – |
| NCC1CCN(c2c(F)c(N)c3c(=O)c(C(=O)O)cn(C4CC4)c3c2F)C1 (centres undefined) | 0.003 (≈ 0.00793 µM) | 0.013 (≈ 0.0344 µM) | – | 0.025 (≈ 0.0661 µM) | 0.003 (≈ 0.00793 µM) | 0.05 (≈ 0.132 µM) | 0.006 (≈ 0.0159 µM) | 0.003 (≈ 0.00793 µM) | 0.1 (≈ 0.264 µM) | 0.003 (≈ 0.00793 µM) | 0.025 (≈ 0.0661 µM) | 0.013 (≈ 0.0344 µM) | 5.12 | 0.8 | 12 |
| CC1COc2c(N3CCN(C)CC3)c(F)c(N)c3c(=O)c(C(=O)O)cn1c23 (centres undefined) | 0.1 (≈ 0.266 µM) | 1.6 (≈ 4.25 µM) | – | 0.4 (≈ 1.06 µM) | 3.1 (≈ 8.24 µM) | 1.6 (≈ 4.25 µM) | 0.8 (≈ 2.13 µM) | 3.1 (≈ 8.24 µM) | 0.8 (≈ 2.13 µM) | 0.2 (≈ 0.531 µM) | 0.8 (≈ 2.13 µM) | 0.2 (≈ 0.531 µM) | 4.16 | 4.6 | 7.5 |
| CN1CCN(c2c(F)c(N)c3c(=O)c(C(=O)O)cn(C4CC4)c3c2F)CC1 | 0.003 (≈ 0.00793 µM) | 0.1 (≈ 0.264 µM) | – | 0.013 (≈ 0.0344 µM) | 0.4 (≈ 1.06 µM) | 0.05 (≈ 0.132 µM) | 0.05 (≈ 0.132 µM) | 0.2 (≈ 0.529 µM) | 0.1 (≈ 0.264 µM) | 0.025 (≈ 0.0661 µM) | 0.013 (≈ 0.0344 µM) | 0.013 (≈ 0.0344 µM) | 5.13 | 1.1 | 2.2 |
| CNCC1CCN(c2c(F)c(N)c3c(=O)c(C(=O)O)cn(C4CC4)c3c2F)C1 (centres undefined) | 0.003 (≈ 0.00765 µM) | 0.025 (≈ 0.0637 µM) | – | 0.05 (≈ 0.127 µM) | 0.003 (≈ 0.00765 µM) | 0.2 (≈ 0.51 µM) | 0.013 (≈ 0.0331 µM) | 0.003 (≈ 0.00765 µM) | 0.4 (≈ 1.02 µM) | 0.006 (≈ 0.0153 µM) | 0.05 (≈ 0.127 µM) | 0.025 (≈ 0.0637 µM) | 5.12 | 0.8 | 7.5 |
| O=C(O)c1cn(C2CC2)c2cc(N3CCNCC3)c(F)cc2c1=O [CIPROFLOXACIN] | 0.025 (≈ 0.0754 µM) | 0.8 (≈ 2.41 µM) | – | 0.1 (≈ 0.302 µM) | 0.8 (≈ 2.41 µM) | 0.1 (≈ 0.302 µM) | 3.1 (≈ 9.36 µM) | 1.6 (≈ 4.83 µM) | 0.4 (≈ 1.21 µM) | 0.2 (≈ 0.604 µM) | – | – | – | 0.3 | 1.2 |
| CCNCC1CCN(c2c(F)cc3c(=O)c(C(=O)O)cn(C4CC4)c3c2F)C1 (centres undefined) [PD-117558] | 0.025 (≈ 0.0639 µM) | 0.025 (≈ 0.0639 µM) | – | 0.1 (≈ 0.255 µM) | 0.025 (≈ 0.0639 µM) | 0.2 (≈ 0.511 µM) | 0.05 (≈ 0.128 µM) | 0.025 (≈ 0.0639 µM) | 0.4 (≈ 1.02 µM) | 0.006 (≈ 0.0153 µM) | 0.2 (≈ 0.511 µM) | 0.05 (≈ 0.128 µM) | 5.45 | 1 | 4.2 |
| CCNCC1CCN(c2c(F)c(NC(C)=O)c3c(=O)c(C(=O)O)cn(C4CC4)c3c2F)C1 (centres undefined) | 12.5 (≈ 27.9 µM) | 12.5 (≈ 27.9 µM) | – | > 25 | 12.5 (≈ 27.9 µM) | > 25 | 12.5 (≈ 27.9 µM) | 6.3 (≈ 14 µM) | > 25 | 3.1 (≈ 6.91 µM) | > 25 | > 25 | < 3.65 | – | – |
| CN1CCN(c2c(F)c(N(C)C)c3c(=O)c(C(=O)O)cn(C4CC4)c3c2F)CC1 | > 25 | > 25 | – | > 25 | > 25 | > 25 | > 25 | > 25 | > 25 | > 25 | > 25 | > 25 | < 3.31 | – | – |
| Nc1c(F)c(N2CCC(N)C2)c(F)c2c1c(=O)c(C(=O)O)cn2C1CC1 (centres undefined) | 0.003 (≈ 0.00823 µM) | 0.025 (≈ 0.0686 µM) | – | 0.006 (≈ 0.0165 µM) | 0.025 (≈ 0.0686 µM) | 0.025 (≈ 0.0686 µM) | 0.013 (≈ 0.0357 µM) | 0.006 (≈ 0.0165 µM) | 0.05 (≈ 0.137 µM) | 0.006 (≈ 0.0165 µM) | 0.006 (≈ 0.0165 µM) | 0.006 (≈ 0.0165 µM) | 5.15 | 0.4 | 1.6 |
| CC1COc2c(N3CCN(C)CC3)c(F)cc3c(=O)c(C(=O)O)cn1c23 (centres undefined) [OFLOXACIN] | 0.1 (≈ 0.277 µM) | 0.8 (≈ 2.21 µM) | – | 0.1 (≈ 0.277 µM) | 0.8 (≈ 2.21 µM) | 0.1 (≈ 0.277 µM) | 0.4 (≈ 1.11 µM) | 0.8 (≈ 2.21 µM) | 0.4 (≈ 1.11 µM) | 0.1 (≈ 0.277 µM) | 0.1 (≈ 0.277 µM) | 0.1 (≈ 0.277 µM) | – | 0.8 | 2 |
| CCNCC1CCN(c2c(F)c(NC)c3c(=O)c(C(=O)O)cn(C4CC4)c3c2F)C1 (centres undefined) | 0.05 (≈ 0.119 µM) | 0.1 (≈ 0.238 µM) | – | 0.4 (≈ 0.951 µM) | 0.1 (≈ 0.238 µM) | 1.6 (≈ 3.81 µM) | 0.025 (≈ 0.0595 µM) | 0.025 (≈ 0.0595 µM) | 3.1 (≈ 7.37 µM) | 0.025 (≈ 0.0595 µM) | 0.4 (≈ 0.951 µM) | 0.2 (≈ 0.476 µM) | 4.48 | 5 | 11 |
| CC(=O)Nc1c(F)c(N2CCNCC2)c(F)c2c1c(=O)c(C(=O)O)cn2C1CC1 | > 25 | > 25 | – | > 25 | > 25 | > 25 | > 25 | > 25 | > 25 | > 25 | > 25 | > 25 | < 3.61 | – | – |
| Nc1c(F)c(N2CCNCC2)c(F)c2c1c(=O)c(C(=O)O)cn2C1CC1 | 0.003 (≈ 0.00823 µM) | 0.05 (≈ 0.137 µM) | – | 0.025 (≈ 0.0686 µM) | 0.2 (≈ 0.549 µM) | 0.05 (≈ 0.137 µM) | 0.05 (≈ 0.137 µM) | 0.05 (≈ 0.137 µM) | 0.025 (≈ 0.0686 µM) | 0.013 (≈ 0.0357 µM) | 0.013 (≈ 0.0357 µM) | 0.013 (≈ 0.0357 µM) | 5.11 | 0.2 | 0.8 |
| O=C(O)c1cn(C2CC2)c2c(F)c(N3CCNCC3)c(F)cc2c1=O | 0.025 (≈ 0.0716 µM) | 0.4 (≈ 1.15 µM) | 0.45 | 0.05 (≈ 0.143 µM) | 0.8 (≈ 2.29 µM) | 0.1 (≈ 0.286 µM) | 0.4 (≈ 1.15 µM) | 0.8 (≈ 2.29 µM) | 0.2 (≈ 0.573 µM) | 0.1 (≈ 0.286 µM) | 0.05 (≈ 0.143 µM) | 0.1 (≈ 0.286 µM) | 5.10 | 0.3 | – |
| CNc1c(F)c(N2CCNCC2)c(F)c2c1c(=O)c(C(=O)O)cn2C1CC1 | 0.025 (≈ 0.0661 µM) | 1.6 (≈ 4.23 µM) | – | 0.1 (≈ 0.264 µM) | 3.1 (≈ 8.19 µM) | 0.8 (≈ 2.11 µM) | 0.8 (≈ 2.11 µM) | 0.8 (≈ 2.11 µM) | 1.6 (≈ 4.23 µM) | 0.2 (≈ 0.529 µM) | 0.1 (≈ 0.264 µM) | 0.1 (≈ 0.264 µM) | 4.44 | 0.8 | 1.5 |
